Test results reported in ChEMBL document CHEMBL1131480, “Novel antipsychotic agents with dopamine autoreceptor agonist properties: synthesis and pharmacology of 7-[4-(4-phenyl-1-piperazinyl)butoxy]-3,4-dihydro-2(1H)-quinolinone derivatives” (1998).
Calls of active or inactive are those of the source. The calls are words filed in the database; no cut-off is given here.

Columns and labels:
Mus musculus [1] = species: Mus musculus; assay: post-synaptic DA receptor antagonist activity was evaluated by inhibition of the apomorphine-induced stereotyped behavior in mice. 51% inhibition at single given dose.; type: functional
Procedure, shortened: (§1)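 Overnight-fasted mice (16-20 h), groups of 10, given compound orally 1 h before apomorphine 1.5 mg/kg sc in 0.9% saline. Stereotypy observed for 1 min every 10 min over 40 min, starting 20 min post-apomorphine, scored by a published scale. ED50 with 95% confidence limits by linear regression, µmol/kg po.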

[2] = target: T1, Alpha-1 adrenergic receptor (Mus musculus) (UniProt P97714+P97717+P97718); assay: Inhibition of the lethal effects of noradrenaline in mice (alpha-1 induced adrenoceptor antagonist activity); type: functional
Mus musculus [3] = species: Mus musculus; assay: Induction of catalepsy in mice; type: functional
[4] = ratio between ED50 values of DA receptor antagonist activity and catalepsy.; type: functional
[5] = test system: Dopamine D2 receptor (Mus musculus); assay: post-synaptic dopamine […] antagonist activity evaluated by inhibition of the apomorphine-induced stereotyped behavior in mice.
Mus musculus [6] = species: Mus musculus; assay: Inhibition of the GBL-induced increase in DOPA accumulation in mice(DA auto receptor agonist activity); type: functional
Mus musculus [7] = species: Mus musculus; assay: post-synaptic DA receptor antagonist activity was evaluated by inhibition of the apomorphine-induced stereotyped behavior in mice. inactive at below given dose; type: functional; procedure, shortened: as §1
[8] = target: T1, Alpha-1 adrenergic receptor (Mus musculus); assay: Inhibition of noradrenaline lethal effects in mice as alpha-1 induced adrenoceptor antagonist activity; type: functional
Mus musculus [9] = species: Mus musculus; assay: post-synaptic DA receptor antagonist activity was evaluated by inhibition of the apomorphine-induced stereotyped behavior in mice. 49% inhibition at single given dose; type: functional; procedure, shortened: as §1
Mus musculus [10] = species: Mus musculus; assay: post-synaptic DA receptor antagonist activity was evaluated by inhibition of the apomorphine-induced stereotyped behavior in mice. inactive at single given dose; type: functional; procedure, shortened: as §1
Rattus norvegicus [11] = species: Rattus norvegicus; assay: Inhibition of the APO-induced stereotyped behavior in rats
Rattus norvegicus [12] = species: Rattus norvegicus; assay: Inhibition of the GBL-induced increase in DOPA synthesis in rats.
Mus musculus [13] = species: Mus musculus; assay: Inhibition of the GBL-induced increase in DOPA accumulation in mice(DA auto receptor agonist activity); IA = inactive; type: functional, organism-based
Mus musculus [14] = species: Mus musculus; assay: Inhibition of the GBL-induced increase in DOPA synthesis in mice; IA = inactive; type: functional, organism-based
Rattus norvegicus [15] = species: Rattus norvegicus; assay: Inhibition of the APO-induced stereotyped behavior in rats.
Mus musculus [16] = species: Mus musculus; assay: Induction of catalepsy in mice.; type: functional

T1 sequence (P97714 whole entry, looked up): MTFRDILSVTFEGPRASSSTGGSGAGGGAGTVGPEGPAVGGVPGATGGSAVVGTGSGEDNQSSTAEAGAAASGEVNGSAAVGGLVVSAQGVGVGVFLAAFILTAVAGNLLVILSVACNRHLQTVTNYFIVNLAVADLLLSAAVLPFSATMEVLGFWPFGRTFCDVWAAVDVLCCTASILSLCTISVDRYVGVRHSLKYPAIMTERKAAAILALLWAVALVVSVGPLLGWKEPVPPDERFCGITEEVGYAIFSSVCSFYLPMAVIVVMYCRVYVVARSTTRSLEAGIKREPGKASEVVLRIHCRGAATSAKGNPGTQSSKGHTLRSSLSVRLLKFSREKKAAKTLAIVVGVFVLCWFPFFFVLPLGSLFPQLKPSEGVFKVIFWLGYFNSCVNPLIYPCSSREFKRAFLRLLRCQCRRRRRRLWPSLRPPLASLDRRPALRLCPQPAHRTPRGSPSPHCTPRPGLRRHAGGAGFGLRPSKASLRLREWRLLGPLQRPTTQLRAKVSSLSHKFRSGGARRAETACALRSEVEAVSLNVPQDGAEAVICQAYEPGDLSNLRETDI
T1 sequence (P97717 whole entry, looked up): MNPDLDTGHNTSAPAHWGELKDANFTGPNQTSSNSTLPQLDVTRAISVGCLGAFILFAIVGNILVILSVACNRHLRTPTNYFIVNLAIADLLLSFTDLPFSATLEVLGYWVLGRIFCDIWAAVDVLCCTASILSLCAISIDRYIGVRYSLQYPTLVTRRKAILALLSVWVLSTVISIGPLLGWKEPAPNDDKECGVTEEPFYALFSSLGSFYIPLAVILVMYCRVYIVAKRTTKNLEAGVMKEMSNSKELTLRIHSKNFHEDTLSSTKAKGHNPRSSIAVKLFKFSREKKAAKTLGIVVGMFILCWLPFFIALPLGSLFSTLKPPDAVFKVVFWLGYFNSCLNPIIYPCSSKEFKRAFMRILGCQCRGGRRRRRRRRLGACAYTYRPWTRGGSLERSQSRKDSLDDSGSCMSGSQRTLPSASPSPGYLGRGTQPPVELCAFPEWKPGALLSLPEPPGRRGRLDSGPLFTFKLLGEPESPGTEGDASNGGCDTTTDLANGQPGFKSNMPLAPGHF
T1 sequence (P97718 whole entry, looked up): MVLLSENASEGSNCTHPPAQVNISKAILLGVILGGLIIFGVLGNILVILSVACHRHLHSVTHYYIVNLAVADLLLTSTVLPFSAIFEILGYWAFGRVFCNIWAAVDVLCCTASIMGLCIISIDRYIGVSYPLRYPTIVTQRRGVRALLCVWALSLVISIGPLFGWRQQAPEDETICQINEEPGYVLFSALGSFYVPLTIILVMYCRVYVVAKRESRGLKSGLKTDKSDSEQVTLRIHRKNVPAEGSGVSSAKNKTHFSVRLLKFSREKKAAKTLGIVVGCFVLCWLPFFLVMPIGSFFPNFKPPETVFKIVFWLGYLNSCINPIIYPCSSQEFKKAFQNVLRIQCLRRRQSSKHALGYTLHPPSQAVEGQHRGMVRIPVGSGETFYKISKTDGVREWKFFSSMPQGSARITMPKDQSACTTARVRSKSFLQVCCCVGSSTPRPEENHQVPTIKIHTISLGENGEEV

Question: Which ED50 (Mus musculus [1]) does the source give for Cc1cc(Br)ccc1N1CCN(CCCCOc2ccc3c(c2)NC(=O)CC3)CC1 here?
Answer: Its ED50 is 21 µmol/kg.

Question: For Cc1c(Cl)cccc1N1CCN(CCCCOc2ccc3ccc(O)nc3c2)CC1, which ED50 [2] is on record?
Answer: Its ED50 is > 299 µmol/kg.

Question: And the ED50 (Mus musculus [3])?
Answer: Its ED50 is 12.6 µmol/kg.

Question: And the Ratio [4]?
Answer: The Ratio was 4.5.

Question: What about the ED50 [5] of the same molecule?
Answer: Its ED50 is 2.8 µmol/kg.

Question: And the ED50 (Mus musculus [6])?
Answer: The ED50 was 20.1 µmol/kg.

Question: What does the source list for Cc1cccc(N2CCN(CCCCOc3ccc4c(c3)NC(=O)CC4)CC2)c1C?
Answer: ED50 [2]: > 314 µmol/kg; ED50 (Mus musculus [3]): 13.5 µmol/kg; ED50 (Mus musculus [6]): 9.1 µmol/kg

Question: With Cc1cccc(N2CCN(CCCCOc3ccc4ccc(O)nc4c3)CC2)c1C as the molecule, how does the ED50 [2] read?
Answer: The ED50 was > 156 µmol/kg.

Question: And the ED50 (Mus musculus [3])?
Answer: The ED50 was 10.5 µmol/kg.

Question: What about the Ratio [4] of the same molecule?
Answer: The Ratio was 3.1.

Question: What about the ED50 [5] of the same molecule?
Answer: The ED50 was 3.4 µmol/kg.

Question: What about the ED50 (Mus musculus [6]) of the same molecule?
Answer: The ED50 was 3.9 µmol/kg.

Question: With O=C1CCc2ccc(OCCCCN3CCN(c4ccc(Cl)cc4)CC3)cc2N1 as the molecule, how does the ED50 (Mus musculus [7]) read?
Answer: The ED50 was > 8 µmol/kg.

Question: What does the source list for Oc1ccc2ccc(OCCCCN3CCN(c4cccc(Cl)c4Cl)CC3)cc2n1?
Answer: ED50 [2]: > 287 µmol/kg; ED50 [5]: 0.9 µmol/kg; ED50 (Mus musculus [6]): > 22 µmol/kg

Question: With O=C1CCc2cc(OCCCCN3CCN(c4cccc(Cl)c4Cl)CC3)ccc2N1 as the molecule, how does the ED50 (Mus musculus [7]) read?
Answer: Its ED50 is > 22 µmol/kg.

Question: For CCOc1ccccc1N1CCN(CCCCOc2ccc3c(c2)NC(=O)CC3)CC1, which ED50 [8] is on record?
Answer: Its ED50 is 7 µmol/kg.

Question: What about the ED50 (Mus musculus [3]) of the same molecule?
Answer: Its ED50 is 4.4 µmol/kg.

Question: What about the ED50 (Mus musculus [6]) of the same molecule?
Answer: Its ED50 is 0.65 µmol/kg.

Question: With O=C1CCc2ccc(OCCCCN3CCN(c4ccccc4[N+](=O)[O-])CC3)cc2N1 as the molecule, how does the ED50 (Mus musculus [7]) read?
Answer: The ED50 was > 7 µmol/kg.

Question: For O=C1CCc2ccc(OCCCCN3CCN(c4cc(Cl)cc(Cl)c4Cl)CC3)cc2N1, which ED50 [8] is on record?
Answer: The ED50 was > 265 µmol/kg.

Question: What about the ED50 (Mus musculus [6]) of the same molecule?
Answer: The ED50 was > 21 µmol/kg.

Question: For Cc1c(Cl)cccc1N1CCN(CCCCCOc2ccc3c(c2)NC(=O)CC3)CC1, which ED50 (Mus musculus [7]) is on record?
Answer: The ED50 was > 23 µmol/kg.

Question: With O=C1CCc2ccc(OCCCCN3CCN(c4ccc(Cl)cc4Cl)CC3)cc2N1 as the molecule, how does the ED50 (Mus musculus [7]) read?
Answer: Its ED50 is > 7 µmol/kg.

Question: Which ED50 (Mus musculus [6]) does the source give for Cc1c(Br)cccc1N1CCN(CCCCOc2ccc3c(c2)NC(=O)CC3)CC1 here?
Answer: Its ED50 is 1.3 µmol/kg.

Question: Which results are given for Cc1c(N2CCN(CCCCOc3ccc4c(c3)NC(=O)CC4)CC2)cccc1[N+](=O)[O-]?
Answer: ED50 [8]: > 146 µmol/kg; ED50 (Mus musculus [3]): 5.9 µmol/kg; Ratio [4]: 8.7; ED50 [5]: 0.7 µmol/kg; ED50 (Mus musculus [6]): > 23 µmol/kg

Question: With CCOc1ccccc1N1CCN(CCCCOc2ccc3ccc(O)nc3c2)CC1 as the molecule, how does the ED50 [2] read?
Answer: Its ED50 is > 127 µmol/kg.

Question: And the ED50 [5]?
Answer: Its ED50 is 0.24 µmol/kg.

Question: What about the ED50 (Mus musculus [6]) of the same molecule?
Answer: The ED50 was > 20 µmol/kg.

Question: Which ED50 (Mus musculus [7]) does the source give for O=C1CCc2ccc(OCCCCN3CCN(c4ccccc4)CC3)cc2N1 here?
Answer: The ED50 was > 28 µmol/kg.

Question: Which ED50 (Mus musculus [9]) does the source give for Cc1c(F)cccc1N1CCN(CCCCOc2ccc3c(c2)NC(=O)CC3)CC1 here?
Answer: Its ED50 is 7.2 µmol/kg.

Question: Which ED50 (Mus musculus [7]) does the source give for Cc1c(N)cccc1N1CCN(CCCCOc2ccc3c(c2)NC(=O)CC3)CC1 here?
Answer: The ED50 was > 25 µmol/kg.

Question: With CC(=O)Nc1cccc(N2CCN(CCCCOc3ccc4c(c3)NC(=O)CC4)CC2)c1C as the molecule, how does the ED50 (Mus musculus [7]) read?
Answer: Its ED50 is > 25 µmol/kg.

Question: Which ED50 [5] does the source give for Cc1c(C#N)cccc1N1CCN(CCCCOc2ccc3c(c2)NC(=O)CC3)CC1 here?
Answer: The ED50 was 4.1 µmol/kg.

Question: With Cc1ccc(N2CCN(CCCCOc3ccc4c(c3)NC(=O)CC4)CC2)cc1Cl as the molecule, how does the ED50 (Mus musculus [7]) read?
Answer: The ED50 was > 7 µmol/kg.

Question: With Cc1c(O)cccc1N1CCN(CCCCOc2ccc3c(c2)NC(=O)CC3)CC1 as the molecule, how does the ED50 (Mus musculus [10]; read-out: ED50) read?
Answer: Its ED50 is > 8 µmol/kg.

Question: With O=C1CCc2ccc(OCCCCN3CCN(c4cccc(Cl)c4Cl)CC3)cc2N1 [ARIPIPRAZOLE] as the molecule, how does the ED50 [2] read?
Answer: Its ED50 is > 286 µmol/kg.

Question: And the ED50 (Mus musculus [10])?
Answer: Its ED50 is > 22 µmol/kg.

Question: And the ED50 (Rattus norvegicus [11])?
Answer: The ED50 was 11.8 µmol/kg.

Question: And the ED50 (Rattus norvegicus [12])?
Answer: Its ED50 is 6.9 µmol/kg.

Question: What about the ED50 (Mus musculus [6]) of the same molecule?
Answer: The ED50 was 5.1 µmol/kg.

Question: For CN(C)CCCN1c2ccccc2Sc2ccc(Cl)cc21 [CHLORPROMAZINE], which ED50 [8] is on record?
Answer: Its ED50 is 19.7 µmol/kg.

Question: What about the ED50 (Mus musculus [13]) of the same molecule?
Answer: The ED50 was “inactive”.

Question: And the ED50 (Mus musculus [14])?
Answer: Its ED50 is “inactive”.

Question: And the ED50 (Rattus norvegicus [11])?
Answer: Its ED50 is 28.4 µmol/kg.

Question: Which ED50 (Mus musculus [10]; read-out: ED50) does the source give for O=C1CCc2c(cccc2OCCCCN2CCN(c3cccc(Cl)c3Cl)CC2)N1 here?
Answer: Its ED50 is > 22 µmol/kg.

Question: Which ED50 (Mus musculus [10]; read-out: ED50) does the source give for Nc1ccccc1N1CCN(CCCCOc2ccc3c(c2)NC(=O)CC3)CC1 here?
Answer: Its ED50 is > 25 µmol/kg.

Question: With O=C1CCc2ccc(OCCCCN3CCN(c4c(Cl)cccc4Cl)CC3)cc2N1 as the molecule, how does the ED50 (Mus musculus [10]; read-out: ED50) read?
Answer: Its ED50 is > 7 µmol/kg.

Question: With Cc1cccc(N2CCN(CCCOc3ccc4c(c3)NC(=O)CC4)CC2)c1C as the molecule, how does the ED50 [5] read?
Answer: The ED50 was 26 µmol/kg.

Question: Which results are given for O=C(CCCN1CCC(O)(c2ccc(Cl)cc2)CC1)c1ccc(F)cc1 [HALOPERIDOL]?
Answer: ED50 [8]: > 341 µmol/kg; ED50 (Mus musculus [13]): inactive; ED50 (Mus musculus [3]): 0.9 µmol/kg; ED50 (Mus musculus [14]): inactive; ED50 (Rattus norvegicus [11]): 1.1 µmol/kg

Question: Which ED50 [5] does the source give for Cc1c(Br)cccc1N1CCN(CCCCOc2ccc3ccc(O)nc3c2)CC1 here?
Answer: The ED50 was 2.1 µmol/kg.

Question: For O=C1CCc2ccc(OCCCCN3CCN(c4cc(Cl)cc(Cl)c4)CC3)cc2N1, which ED50 [2] is on record?
Answer: The ED50 was > 256 µmol/kg.

Question: What about the ED50 (Mus musculus [6]) of the same molecule?
Answer: The ED50 was > 22 µmol/kg.

Question: What does the source list for Cc1cccc(N2CCN(CCCOc3ccc4ccc(O)nc4c3)CC2)c1C?
Answer: ED50 [8]: 151 µmol/kg; Ratio [4]: > 1.4; ED50 [5]: 41.3 µmol/kg; ED50 (Rattus norvegicus [12]): 15.1 µmol/kg; ED50 (Mus musculus [6]): 3.5 µmol/kg; ED50 (Rattus norvegicus [15]): 1860 µmol/kg

Question: For N#Cc1ccccc1N1CCN(CCCCOc2ccc3c(c2)NC(=O)CC3)CC1, which ED50 (Mus musculus [10]; read-out: ED50) is on record?
Answer: Its ED50 is > 23 µmol/kg.

Question: For O=C1CCc2ccc(OCCCCN3CCN(c4ccc(Cl)c(Cl)c4)CC3)cc2N1, which ED50 (Mus musculus [10]; read-out: ED50) is on record?
Answer: Its ED50 is > 7 µmol/kg.

Question: Which ED50 (Mus musculus [6]) does the source give for Cc1cccc(N2CCN(CCCCOc3ccc4c(c3)NC(=O)CC4)CC2)c1Br here?
Answer: Its ED50 is > 21 µmol/kg.

Question: Which ED50 [8] does the source give for Cc1c(Cl)cccc1N1CCN(CCCCOc2ccc3c(c2)NC(=O)CC3)CC1 here?
Answer: The ED50 was > 299 µmol/kg.

Question: What about the ED50 (Mus musculus [3]) of the same molecule?
Answer: The ED50 was 5.6 µmol/kg.

Question: What about the ED50 (Mus musculus [6]) of the same molecule?
Answer: Its ED50 is 3.5 µmol/kg.

Question: With Cc1ccc(Cl)cc1N1CCN(CCCCOc2ccc3c(c2)NC(=O)CC3)CC1 as the molecule, how does the ED50 (Mus musculus [7]) read?
Answer: Its ED50 is > 23 µmol/kg.

Question: What does the source list for Cc1cccc(N2CCN(CCCCOc3ccc4c(c3)NC(=O)CC4)CC2)c1Cl?
Answer: ED50 [2]: > 150 µmol/kg; ED50 (Mus musculus [16]): 1.4 µmol/kg; ED50 (Mus musculus [6]): > 23 µmol/kg
